# Measurements reported in publication PMC5365239 (Chemical Science, 2016).
# Columns and labels:
# cellular GSH = experiment: Cellular GSH concentration by LC-ESI-MS/MS after NEM alkylation; format: cell-based, human; conditions: OVCAR5, 20 μM BSO
# Summary of the method: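 Adherent OVCAR5 cells held in RPMI-1640 with 20 μM BSO for 24 hours before HPG incorporation. Cellular GSH was alkylated with NEM and then quantified by LC-ESI-MS/MS.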
# OVCAR5 cells = experiment: MTS cytotoxicity assay after CuAAC reaction / GSH depletion; format: cell-based, human; conditions: low concentration (20 μM) BSO
# Summary of the method: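 HPG-incorporated OVCAR5 cells were exposed 10 min to CuAAC reaction mixtures. They were then returned to RPMI-1640 for 24 hours before viability was read by MTS assay. For GSH depletion, cells were first held 24 hours in RPMI-1640 containing 20 μM BSO before HPG incorporation.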
# [1] = Cu^I-ligand dissociation constant, competition assay with bicinchoninic acid; format: binding; conditions: read-out: Dissociation constant (KD) of Cu^I-ligand; BCA competition assay
SMILES,Cellular GSH concentration (cellular GSH; 24 h),Reduction of the cellular GSH level (cellular GSH; 24 hours),Cytotoxicity of GSH depletion (in words) (OVCAR5 cells),Kd [1]
"CCCCS(=N)(=O)CCC(N)C(=O)O (stereo not shown) [BSO, buthionine sulfoximine]",4.9 ± 0.4 µM,99.7%,No cytotoxicity,–
"N[C@@H](CCC(=O)N[C@@H](CS)C(=O)NCC(=O)O)C(=O)O [GSH, reduced glutathione]",–,–,–,0.031 nM
